From ChEMBL document CHEMBL6071141, “In vitro and in vivo evaluation of Bombesin-MMAE conjugates for targeted tumour therapy” (Eur J Med Chem, 2024)
Values belong to the molecule of their own block, whether it stands above or below them. Active and inactive are the calls of the source. The rule behind the calls is not given here. Numbered stars: 1 amine (or outer) side, 2 acyl side, 3 side chain; on linkers, the order of the positions; unused ones are H or OH. Bridge positions count the residues as written; N and C are the ends. Square brackets hold non-standard residues; d marks the D form. Peptide text beside a SMILES is read from it. I, II: the chains in the order shown. * marks the point of attachment. Hexanoyl(6-succinimido-3yl) = O=C1CC([*:1])C(=O)N1CCCCCC(=O)[*:2]; Dolaproine = CO[C@@H]([C@@H]1CCCN1)[C@@H](C)C(=O)O; X2 = O=C([C@H](CC1=CSC2C=CC=CC12)N[*:1])[*:2]; Dil = CC[C@H](C)[C@H](NC)[C@@H](CC(=O)O)OC; PABC = O=C(OCc1ccc(N[*:1])cc1)[*:2]; X3 = C[C@@H](N*)[C@@H](O)c1ccccc1; Cit = NC(=O)NCCC[C@H](N)C(=O)O; PEG4 = NCCOCCOCCOCCOCCC(=O)O; NMeV = CN[C@H](C(=O)O)C(C)C; Nle = CCCC[C@H](N)C(=O)O

Columns and labels:
[1] = Cytotoxicity against human PC-3 cells assessed as inhibition of cell growth incubated for 72 hrs by CellTiter 96 aqueous assay; type: toxicity, cell-based
In short: (§1)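 PC-3 or MDA-MB-231 cells were treated the day after seeding with serial dilutions, from 2000 nM for conjugates and 100 nM for MMAE, for 72 h. Then the assay was stopped, or run 72 h more after a medium change (single) or re-treatment (double). Controls got 0.05 % DMSO. Read-out was MTS absorbance at 490 nm after 90 min. IC50 by non-linear regression; ≥2 experiments, triplicates.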

[2] = Cytotoxicity against human cells MDA-MB-231 assessed as inhibition of cell growth incubated for 72 hrs by CellTiter 96 aqueous assay; type: toxicity, cell-based; details: MDA-MB-231 cells; in short: as §1
[3] = Cytotoxicity against human PC-3 cells assessed as inhibition of cell growth incubated with compound for 72 hrs followed by further incubated for 72 hrs (single treatment) by CellTiter 96 aqueous assay; type: toxicity, cell-based; in short: as §1
[4] = Cytotoxicity against human PC-3 cells assessed as inhibition of cell growth incubated for 72 hrs and followed by treated with compound continued incubation for further 72 hrs (double treatment) after retreatment of compound by CellTiter 96 aqueous assay; type: toxicity, cell-based; in short: as §1
[5] = Cytotoxicity against human MDA-MB-231 cells assessed as inhibition of cell growth incubated with compound for 72 hrs followed by further incubated for 72 hrs (single treatment) by CellTiter 96 aqueous assay; type: toxicity, cell-based; in short: as §1
[6] = Cytotoxicity against human MDA-MB-231 cells assessed as inhibition of cell growth incubated for 72 hrs and followed by treated with compound continued incubation for further 72 hrs (double treatment) after retreatment of compound by CellTiter 96 aqueous assay; type: toxicity, cell-based; in short: as §1
[7] = target: T1, Gastrin-releasing peptide receptor (Homo sapiens, UniProt P30550); experiment: Displacement of 125 I- [Tyr4] from bombesin receptor 2 in human PC-3 cells assessed as inhibition by radioligand displacement assay; type: cell-based
In short: (§2)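 Competition binding on membrane preparations from PC-3 or MDA-MB-231 cells against ¹²⁵I-[Tyr⁴]-bombesin, with conjugates at 10 μM–10 pM. IC50 was taken as the concentration giving 50 % inhibition of tracer binding.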

[8] = target: T1, Gastrin-releasing peptide receptor; experiment: Displacement of 125 I- [Tyr4] from bombesin receptor 2 in human MDA-MB-231 cells assessed as inhibition by radioligand displacement assay; type: cell-based; in short: as §2
[9] = Toxicity in mouse xenografted with human PC-3 cells assessed as body weight loss at 1 mg/kg, ip administered relative to control; type: organism-based; details: in vivo, 2 mg/kg, in the assay text read “2 mg/kg” for “1 mg/kg”
In short: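 Toxicity in mice bearing subcutaneous PC-3 tumours after a single i.p. dose 9 days post-inoculation. Free drug at 1 mg/kg, conjugates at 2 mg/kg MMAE-content, in 5 % DMSO in water; solvent controls; eight per group. Body weight followed periodically. Endpoint at 20 % weight loss; behaviour (activity, coat, stool, paleness) also scored.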

PC-3 [10] = experiment: Antitumor activity against human PC-3 cells xenografted in mouse assessed as reduction in tumour volume relative to control; type: functional; design: scale not given: the % may be the effect or the level left
In short: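 Acute study in mice bearing subcutaneous PC-3 tumours. Single i.p. dose (0.1 mL) 9 days after inoculation, at a mean tumour volume of 62 mm³. Eight per group, randomized. Conjugates at 2 mg/kg MMAE-content, free MMAE at 1 mg/kg, in 5 % DMSO in water; solvent controls. Calliper volume V = ab²×π/6. Sacrifice at 20 % weight loss or 2000 mm³.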

PC-3 [11] = experiment: Antitumor activity against human PC-3 cells xenografted in mouse assessed as inhibition in tumour growth at 0.5 mg/kg, ip administered upto 23 days; type: functional, organism-based; details: time <= 23.0 day
In short: (§3)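 Chronic study in mice bearing subcutaneous PC-3 tumours. Dosing began 8 days after cell inoculation, at a mean tumour volume of 93 mm³. Seven per group, randomized. Four i.p. doses (0.1 mL) on days 8, 11, 16 and 23 of 0.5 mg/kg MMAE-content, in 5 % DMSO in water for injection; controls got solvent. Tumour volume by calliper, V = ab²×π/6.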

PC-3 [12] = experiment: Antitumor activity against human PC-3 cells xenografted in mouse assessed as reduction in tumour weight at 0.5 mg/kg, ip administered upto 23 days relative to control; type: functional; design: scale not given: the % may be the effect or the level left; details: time <= 23 day
PC-3 [13] = experiment: Antitumor activity against human PC-3 cells xenografted in mouse assessed as reduction in tumour size at 0.5 mg/kg, ip administered upto 23 days relative to control; type: functional; design: scale not given: the % may be the effect or the level left; details: time <= 23 day; in short: as §3
[14] = Biodistribution in mouse xenografted with human PC-3 cells assessed as tumour environment incubated for 24 hrs by LC-HRMS; type: ADME, organism-based, Neoplasm; details: in vivo
In short: (§4)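 Mice bearing PC-3 xenografts received a single 2 mg/kg i.p. dose. Blood, tumour, liver, kidneys, heart, lungs and pancreas were collected at 1, 6 and 24 h and pooled per group. Tissues were homogenised in water (1:2 w/v) and centrifuged. Released MMAE was measured by LC-HRMS and expressed as %ID/g (n = 3).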

[15] = Toxicity in mouse xenografted with human PC-3 cells assessed as change in body weight at 0.2 mg/kg, ip administered upto 23 days; type: organism-based; details: in vivo, 0.5 mg/kg, 552 h, in the assay text read “0.5 mg/kg” for “0.2 mg/kg”
In short: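 Chronic dosing in mice bearing PC-3 xenografts. Free MMAE at 0.2 mg/kg (conjugates at 0.5 mg/kg MMAE-content), i.p. in 5 % DMSO in water on days 8, 11, 16 and 23 after inoculation. Seven per group; solvent controls. Body weight measured at the start and at periodic intervals.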

[16] = Toxicity in mouse xenografted with human PC-3 cells assessed as effect on liver 0.5 mg/kg, ip administered upto 23 days; details: in vivo, 552 h
PC-3 [17] = experiment: Antitumor activity against human PC-3 cells xenografted with mouse assessed as median survival days at 2 mg/kg, ip (reference value: 33 days)
PC-3 [18] = experiment: Antitumor activity against human PC-3 cells xenografted in mouse assessed as median survival day at 1 mg/kg, ip administration for 33 days; type: functional; details: time 33 day
[19] = Biodistribution in kidney mouse xenografted with human PC-3 cells incubated for 24 hrs by LC-HRMS; type: ADME, organism-based; details: in vivo
In short: (§5)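 Mice bearing s.c. PC-3 tumours given a single i.p. dose of 2 mg/kg; 3 mice per time point, sampled at 1, 6 and 24 h. Blood, tumour, liver, kidneys, heart, lungs and pancreas pooled per group and homogenised in water (1:2 w/v); supernatants analysed for MMAE by LC-HRMS; expressed as %ID/g.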

[20] = Biodistribution in liver of mouse xenografted with human PC-3 cells incubated for 24 hrs by LC-HRMS; type: ADME, organism-based; details: in vivo; in short: as §5
[21] = Biodistribution in mouse pancreas xenografted with human PC-3 cells assessed as parent compound by LC-HRMS; type: ADME, organism-based; details: in vivo; in short: as §5
[22] = Biodistribution in mouse pancreas xenografted with human PC-3 cells by LC-HRMS relative to control; type: ADME, organism-based; details: in vivo
PC-3 [23] = experiment: Antitumor activity against human PC-3 cells xenografted with mouse assessed as median survival days at 1 mg/kg, ip (reference value: 33 days)
[24] = Drug uptake in mouse blood at ip administration xenografted with human PC-3 cells measured upto 24 hrs by LC-HRMS; type: ADME, organism-based; details: in vivo; in short: as §4
[25] = Drug uptake in mouse heart at ip administration xenografted with human PC-3 cells measured upto 24 hrs by LC-HRMS; type: ADME, organism-based; details: in vivo; in short: as §4
[26] = Drug uptake in mouse kidney at ip administration xenografted with human PC-3 cells measured upto 24 hrs by LC-HRMS; type: ADME, organism-based; details: in vivo; in short: as §4
[27] = Drug uptake in mouse liver at ip administration xenografted with human PC-3 cells measured upto 24 hrs by LC-HRMS; type: ADME, organism-based; details: in vivo; in short: as §4
[28] = Drug uptake in mouse lungs at ip administration xenografted with human PC-3 cells measured upto 24 hrs by LC-HRMS; type: ADME, organism-based, Lung; details: in vivo; in short: as §4
[29] = Drug uptake in mouse pancreas at ip administration xenografted with human PC-3 cells measured upto 24 hrs by LC-HRMS; type: ADME, organism-based; details: in vivo; in short: as §4

T1 sequence (P30550 whole entry): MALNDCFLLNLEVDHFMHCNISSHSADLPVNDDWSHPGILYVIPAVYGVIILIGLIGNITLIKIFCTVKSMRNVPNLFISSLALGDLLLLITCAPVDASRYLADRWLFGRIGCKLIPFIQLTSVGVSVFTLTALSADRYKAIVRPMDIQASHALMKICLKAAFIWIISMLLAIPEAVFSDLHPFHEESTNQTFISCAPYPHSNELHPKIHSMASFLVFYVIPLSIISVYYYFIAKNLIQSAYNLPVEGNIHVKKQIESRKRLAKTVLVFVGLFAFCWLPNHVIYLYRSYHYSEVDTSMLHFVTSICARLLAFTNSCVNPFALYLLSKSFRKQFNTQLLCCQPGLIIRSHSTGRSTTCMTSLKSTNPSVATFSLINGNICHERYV

SMILES: CC[C@H](C)[C@@H]([C@@H](CC(=O)N1CCC[C@H]1[C@H](OC)[C@@H](C)C(=O)N[C@H](C)[C@@H](O)c1ccccc1)OC)N(C)C(=O)[C@@H](NC(=O)[C@H](C(C)C)N(C)C(=O)OCc1ccc(NC(=O)[C@H](CCCNC(N)=O)NC(=O)[C@@H](NC(=O)[C@H](CCC(=O)O)NC(=O)CCCCCN2C(=O)CC(SC[C@H](NC(C)=O)C(=O)NCCOCCOCCOCCOCCC(=O)N[C@H](Cc3ccccc3)C(=O)N[C@@H](CCC(N)=O)C(=O)N[C@@H](CC3=CSC4C=CC=CC34)C(=O)N[C@@H](C)C(=O)N[C@H](C(=O)NCC(=O)N[C@@H](Cc3c[nH]cn3)C(=O)N[C@@H](CC(C)C)[C@@H](O)CC(=O)N[C@@H](CC(C)C)C(N)=O)C(C)C)C2=O)C(C)C)cc1)C(C)C (stereo not given in full)
- IC50 at 72 h [1]: 29.3 nM
- IC50 at 72 h [2]: 299 nM
- IC50 at 144 h [3]: 6 nM
- IC50 at 144 h [4]: 4 nM
- IC50 at 144 h [5]: 41 nM
- IC50 at 144 h [6]: 39.9 nM
- IC50 [7]: 58.2 nM
- IC50 [8]: 70.4 nM
- Activity [9]: < 20%
- Activity (PC-3 [10]): 34.2%
- Activity (PC-3 [11]): Active
- Activity (PC-3 [12]): 26%
- Activity (PC-3 [13]): 48%
- Drug uptake [14]: Active
- Activity [15]: Toxic
- Activity [16]: Non-Toxic
- Survival (PC-3 [17]): 42 days

SMILES: CC[C@H](C)[C@@H]([C@@H](CC(=O)N1CCC[C@H]1[C@H](OC)[C@@H](C)C(=O)N[C@H](C)[C@@H](O)c1ccccc1)OC)N(C)C(=O)[C@@H](NC(=O)[C@@H](NC)C(C)C)C(C)C (H-[NMeV]V[Dil][Dolaproine]-X3)
- IC50 at 72 h [1]: 3.4 nM
- IC50 at 72 h [2]: 10.1 nM
- IC50 at 144 h [3]: 0.4 nM
- IC50 at 144 h [4]: 0.3 nM
- IC50 at 144 h [5]: 0.2 nM
- IC50 at 144 h [6]: 0.2 nM
- Survival (PC-3 [18]): 24.5 days
- Activity (PC-3 [10]): 15.9%
- Drug uptake [14]: Active
- Drug uptake [19]: Active
- Drug uptake [20]: Active
- Drug uptake [21]: 10.1%
- Drug uptake [22]: 3.55%
- Survival (PC-3 [23]): 24.5 days

- IC50 [7]: 93.6 nM
- IC50 [8]: 106 nM
- Drug uptake [24]: Not Active
- Drug uptake [25]: Not Active
- Drug uptake [26]: Not Active
- Drug uptake [27]: Not Active
- Drug uptake [28]: Not Active
- Drug uptake [29]: Not Active
SMILES: CCCC[C@H](NC(=O)[C@H](CC(C)C)NC(=O)[C@H](Cc1c[nH]cn1)NC(=O)CNC(=O)[C@@H](NC(=O)[C@H](C)NC(=O)[C@H](CC1=CSC2C=CC=CC12)NC(=O)[C@H](CCC(N)=O)NC(=O)[C@H](CC(N)=O)NC(=O)CCOCCOCCOCCOCCNC(=O)[C@H](CSC1CC(=O)N(CCCCCC(=O)N[C@@H](CCC(=O)O)C(=O)N[C@H](C(=O)N[C@@H](CCCNC(N)=O)C(=O)Nc2ccc(COC(=O)N(C)[C@H](C(=O)N[C@H](C(=O)N(C)[C@@H]([C@@H](C)CC)[C@@H](CC(=O)N3CCC[C@H]3[C@H](OC)[C@@H](C)C(=O)N[C@H](C)[C@@H](O)c3ccccc3)OC)C(C)C)C(C)C)cc2)C(C)C)C1=O)NC(C)=O)C(C)C)C(N)=O (stereo not given in full) (I: Ac-C[PEG4]NQ[X2]AVGHL[Nle]-NH2 / II: EV[Cit][PABC][NMeV]V[Dil][Dolaproine]-X3; linker I:1-II:N via Hexanoyl(6-succinimido-3yl))
- IC50 at 72 h [1]: 53.9 nM
- IC50 at 72 h [2]: 501 nM
- IC50 at 144 h [3]: 15.6 nM
- IC50 at 144 h [4]: 11.8 nM
- IC50 at 144 h [5]: 48.7 nM
- IC50 at 144 h [6]: 46.4 nM
